Most compounds without a hit are left out; they make up all but 6.6% or so of the library.
JNK3 inh: blocks human JNK3 kinase activity; P53779; purified JNK3 kinase activity, HTS; inhibition, % at 8 µM; 0.61% of 60,000 active; in the data active = inhibition above about 17%
BAP1 inh: blocks human BAP1 ubiquitin-AMC hydrolysis | 0.48% of 72,000 active | calls only at 20 µM | recombinant BAP1, Ub-AMC hydrolysis fluorescence kinetic; stronger effect = lower value;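 active = activity remaining at or below 50% of control, provided the compound also passes the data quality filters; inactive = the rest, including low values that fail the filters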
HEK293 NFkB inh: lowers PMA/ionomycin-induced NF-kB signal in HEK293 cells | HEK-293 NF-kB luciferase reporter, luminescence | inhibition, % at 3 µM | 0.21% of 62,000 active | AID 465;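 active = inhibition above the mean of all tested compounds plus 3 SD, cut at about 40% in these data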
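Reagent: PMA plus ionomycin mix as NF-kB-activating stimulus. Assay system: NF-kB luciferase reporter HEK-293 cells. Technique: luminescence from luciferase substrate reagent. Incubation: 1 h compound pre-incubation, 16 h PMA/ionomycin at 37 °C. Benchmarks: DMSO only as uninhibited control, 10 µM reference inhibitor as full inhibition. Repeats: tested once.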
M1 agonist: M1 muscarinic receptor agonism; CHO-M1 cells, Fluo-4 calcium fluorescence, agonist mode; stronger effect = higher value; B-score at 10 µM; 3% of 64,000 active;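 active = fluorescence rise, raw or as B-score row- and column-corrected plate score, outside the 99.7% band of its plate's samples, either direction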
M1 antagonist: antagonists of rat M1 muscarinic receptor. 3.4% of 64,000 active. CHO-M1 cells, Fluo-4 calcium, ACh EC80 antagonist mode; stronger effect = lower value. B-score at 10 µM. P08482. AID 628;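 active = calcium fluorescence response, raw or row-and-column corrected B-score, differing from the plate sample mean either way at a set confidence level, mostly lower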
Target sequence (P08482 whole entry, looked up): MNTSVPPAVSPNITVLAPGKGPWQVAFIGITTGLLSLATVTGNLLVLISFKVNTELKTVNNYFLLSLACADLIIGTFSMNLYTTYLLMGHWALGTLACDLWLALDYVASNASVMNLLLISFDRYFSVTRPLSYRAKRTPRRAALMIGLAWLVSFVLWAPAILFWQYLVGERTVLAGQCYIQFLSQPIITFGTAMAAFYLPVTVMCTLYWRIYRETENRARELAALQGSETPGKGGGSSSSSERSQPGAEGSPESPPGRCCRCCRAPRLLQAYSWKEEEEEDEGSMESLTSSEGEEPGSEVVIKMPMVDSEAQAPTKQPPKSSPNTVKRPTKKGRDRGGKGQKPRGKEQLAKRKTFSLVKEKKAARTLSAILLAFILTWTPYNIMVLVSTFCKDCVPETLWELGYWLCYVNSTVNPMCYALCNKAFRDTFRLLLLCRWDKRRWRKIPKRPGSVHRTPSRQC
Her2 expr inh: lowers expression of human Her2 kinase. SKBR-3 HER2 protein level, AlphaScreen, 18-24 h; stronger effect = lower value. HER2 level % of control, % at 10 µM. AID 645. 0.69% of 65,000 active;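 active = HER2 level under 5% of the carrier-only control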;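 also: lower value means stronger loss of Her2 protein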
M1 antag conf: confirmation of rat M1 muscarinic receptor antagonists | calcium response (max-min fluorescence) at 10 µM | 43% of 1,700 active | shares compounds with M1 antagonist | AID 677 | CHO-M1 cells, Fluo-4 calcium, ACh EC80 antagonism; stronger effect = lower value;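 active = calcium response below the same-plate mean of wells given acetylcholine alone at its 80%-effect dose, minus 3 SD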
mGluR4 antag: selectivity test for M1 antagonists: human mGluR4 receptor. AID 678. CHO-mGluR4 calcium flux, Fluo-4 fluorescence, glutamate EC80; stronger effect = lower value. shares compounds with M1 antagonist. 0.9% of 1,700 active. fluorescence response (max-min) at 10 µM;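 active = fluorescence response below the plate's average for near-maximal glutamate wells, less 3 SD of those wells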;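 also: raw unnormalized fluorescence span taken in the window right after glutamate addition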
Hits are given with their value; . = inactive; / = no result given.

SMILES | JNK3 inh | BAP1 inh | HEK293 NFkB inh | M1 agonist | M1 antagonist | Her2 expr inh | M1 antag conf | mGluR4 antag
Cn1c(CCN2CCCCC2)nc2cc(NC(=O)C3CCCCC3)ccc21 | . | . | . | . | -3.8 | . | 408 | .
O=C(c1ccc([N+](=O)[O-])cc1)c1ccc2c(c1)C(=O)N(c1cccnc1)C2=O | / | . | / | / | / | / | / | /
CCOC(=O)c1ccc(NC(=O)NCCN2CCCCC2)cc1 | . | / | . | . | -3.41 | . | . | .
Cn1c(C(=O)NCCN2CCCCCC2)cc2c(=O)n(C)c3ccccc3c21 | . | . | . | . | -3.69 | . | 430 | .
CCOC(=O)c1c(NC(=O)CCN2C(=O)c3ccccc3C2=O)sc(C)c1C | / | . | / | / | / | / | / | /
Cc1c(NC(=O)c2nn(C)c(=O)c3ccccc23)c(=O)n(-c2ccccc2)n1C | . | . | . | . | . | . | / | /
Cc1ccc2nc(NC(=O)c3ccc(C)c([N+](=O)[O-])c3)sc2c1 | / | . | / | / | / | / | / | /
NCCCC(=O)N1c2ccccc2Sc2ccccc21 | . | . | . | . | -13 | . | 59 | .
O=C(Nc1ccc(Cl)cc1)N1CCSCC1 | / | . | . | . | -2.3 | . | . | .
CCOC(=O)NC(Nc1sc2c(c1C(=O)OC)CCN(C)C2)(C(F)(F)F)C(F)(F)F | . | . | / | . | -1.44 | . | . | .
CCOc1cc(C)nc(N2CCN(C3CCCCC3)CC2)n1 | . | . | . | . | -3.3 | . | 444 | .
Cc1sc2ncnc(OCC(=O)c3ccc(S(=O)(=O)N4CCCC4)cc3)c2c1C | . | . | . | . | -3.1 | . | . | .
Cc1ccc2c(c1)NC(=O)C(CC(=O)NCCCN1CCN(c3cc(Cl)ccc3C)CC1)O2 (configuration not stated) | . | . | . | . | -2.1 | . | 332 | .
Nc1ccc2c(c1)C(=O)N(CCO)C2=O | / | . | / | / | / | / | / | /
Cc1ccc2nc(NC3=NCN(Cc4cccnc4)CN3)nc(C)c2c1 | . | . | . | . | . | . | / | /
CCN1CCN(c2ncc(C(=O)Nc3ccccc3C(=O)OC)c3ccccc23)CC1 | . | . | . | . | -14 | . | 166 | .
C=COc1ccc(NC(=O)c2ccc(OC)cc2)cc1 | / | . | / | / | / | / | / | /
O=C(CCN1CCC(c2ccccc2)C1)c1cccs1 (configuration not stated) | . | . | . | . | -5.06 | -45.2 | . | .
CCOc1cc(S(=O)(=O)N2CCOCC2)ccc1F | . | . | . | . | . | . | / | /
CCN1CCN(Cc2c(OC)ccc3ccccc23)CC1 | . | . | . | . | -3 | . | . | .
O=C(Nc1ccccc1[N+](=O)[O-])c1cccc(S(=O)(=O)Nc2cccc(O)c2)c1 | / | . | / | / | / | / | / | /
CN1CCCN(C(c2ccccc2)c2ccc(Cl)cc2)CC1 (configuration not stated) | . | . | / | . | -16.1 | . | 14 | .
CCn1c(=O)cc(SCC(=O)N2CCN(Cc3ccc4c(c3)OCO4)CC2)c2ccccc21 | / | . | . | . | -5.7 | . | 432 | .
C/C(=C\c1ccccc1)CN1CCN(c2ccccc2)CC1 | / | / | / | . | . | . | / | /
CCCCn1c(C(C)NC(=O)c2cccs2)nc2ccccc21 (configuration not stated) | / | / | . | . | -2.6 | . | . | .
SMILES | JNK3 inh | BAP1 inh | HEK293 NFkB inh | M1 agonist | M1 antagonist | Her2 expr inh | M1 antag conf | mGluR4 antag
COc1ccc(C2C(C(=O)N3CCN(c4ccccc4)CC3)c3ccccc3C(=O)N2C)cc1 (configuration not stated) | / | / | . | . | . | . | / | /
O=C(CN1CCCC1)N1c2ccccc2Sc2ccccc21 | . | / | . | . | -19 | . | . | .
CC(=O)OC(C(=O)NCc1ccco1)c1cccnc1 (configuration not stated) | . | . | . | . | -1 | . | . | .
C=C(C)COc1ccc2c(C)c(CC(=O)OC)c(=O)oc2c1C | . | . | . | . | -2 | . | . | .
Cn1c(=O)cc(SCC(=O)N2CCN(C3CCCCC3)CC2)c2ccccc21 | . | . | . | . | -2.8 | . | 249 | .
COC(=O)c1sc(S(=O)(=O)N2CCC(C)CC2)c(C(=O)OC)c1C | . | . | . | . | . | . | / | /
Cc1occc1-c1nnc(SCC(=O)c2ccc(F)cc2)n1Cc1ccco1 | . | . | . | . | . | . | / | /
COc1nc2c(s1)C(=O)NCCC2 | . | . | . | . | . | . | / | /
CCc1ccc(OCc2nnc(SCCN3CCOCC3)n2CC)cc1 | . | . | . | . | -3.2 | . | 313 | .
O=C(Nc1cccc([N+](=O)[O-])c1)c1csc2c1CCCC2 | / | . | / | / | / | / | / | /
O=C(Cn1nnc(-c2cccc(C(F)(F)F)c2)n1)N1CCOCC1 | . | . | . | . | -2.1 | . | . | .
CCn1c(=O)cc(SCC(=O)NCCN2CCN(Cc3ccccc3)CC2)c2ccccc21 | . | . | . | . | -3.5 | . | . | .
O=C(Nc1nc(-c2ccc3ccccc3c2)cs1)c1ccccc1 | / | . | / | / | / | / | / | /
COc1ccc2nc(NC(=O)c3ccc(N)cc3)sc2c1 | / | . | / | / | / | / | / | /
O=C(O)CCn1c(SCc2ccccc2)nc2ccccc21 | . | . | . | . | . | . | / | /
Cc1ccc(N2C(=O)c3ccc(Oc4ccc(N)cc4)cc3C2=O)c(C)c1 | / | . | / | / | / | / | / | /
Cc1cccc(OCc2nnc(SCc3cc(=O)n4cc(Br)ccc4n3)o2)c1 | . | . | . | . | -3.03 | . | . | .
CCOC(=O)C1=C(C)NC2=C(C(=O)CCC2)C1c1ccccc1Cl (configuration not stated) | / | . | / | / | / | / | / | /
COCCCN1C(=O)C(=O)/C(=C(/O)c2ccc(OC(C)C)cc2)C1c1cccnc1 (configuration not stated) | . | . | . | . | . | . | / | /
CCCCN(C)C(=O)C1CCN(C/C(C)=C/c2ccccc2)CC1 | . | . | . | . | -4 | . | 520 | .
O=C(CN1CCCC1)N1CCCc2c1c(=O)oc1ccc(OCc3ccccc3)cc21 | . | . | . | . | -2.5 | . | 384 | .
COC(=O)C(NC(C)=O)(Nc1sc2c(c1C#N)CCCCC2)C(F)(F)F (configuration not stated) | / | . | / | / | / | / | / | /
c1coc(C2Nc3cccc4cccc(c34)N2)c1 | . | / | . | . | -2.17 | . | . | .
